In ChEMBL document CHEMBL1123408, “Influence of alkyl-chain fluorination on the action of mammary tumor inhibiting 2,3-bis(hydroxyphenyl)butanes and 2,3-bis(hydroxyphenyl)but-2-enes” (1986):

Legend:
Mus musculus [1] = organism: Mus musculus; test: Relative average tumor wet weight in treated compared to untreated mice at 8 mg dose; assay type: functional
In short: (§1)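 Syngeneic female BD2F1 mice (8–10 weeks) received sc trocar implants of 1–2-mm³ MXT tumor pieces, 10 per group. Treatment began the next day: sc doses in olive oil (solution or suspension), three times weekly for 6 weeks. Tamoxifen-treated control group included. Tumor wet weight measured at sacrifice; expressed as % T/C versus untreated controls.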

[2] = biological target: T1, Estrogen receptor (Mus musculus) (UniProt O08537+P19785); test: Uterotrophic effect in BD2F mice bearing transplantable hormone dependent MXT at 1.33 mg dose; assay type: functional, tissue-based; conditions: Uterus
In short: (§2)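 MXT-bearing female BD2F1 mice (10 per group) dosed sc in olive oil three times weekly for 6 weeks from the day after tumor transplantation. Uteri excised at sacrifice and dry weight determined; values given as mean ± SD.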

[3] = biological target: T1, Estrogen receptor (Mus musculus); test: (§3) Uterotrophic effect in mice at 0.1 ug dose; assay type: functional, tissue-based; set-up: unit not given here; conditions: Uterus
In short: (§4)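 Immature female NMRI mice, 20 days old, 10 per group, given daily sc injections of 0.1 mL olive oil solution for 3 days. Uteri removed 24 h after the last dose, fixed in Bouin's solution, washed, dried and weighed. Antiestrogenic testing measured inhibition of estrone-stimulated uterine growth.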

Mus musculus [4] = organism: Mus musculus; test: Relative average tumor wet weight in treated compared to untreated mice at 4 mg dose; assay type: functional; in short: as §1
[5] = biological target: T1, Estrogen receptor (Mus musculus); test: Uterotrophic effect in BD2F mice bearing transplantable hormone dependent MXT at 8 mg dose; assay type: functional, tissue-based; conditions: Uterus; in short: as §2
[6] = biological target: T1, Estrogen receptor (Mus musculus); test: (§5) Uterotrophic effect in mice at 1 ug dose; assay type: functional, tissue-based; set-up: unit not given here; conditions: Uterus; in short: as §4
[7] = biological target: T1, Estrogen receptor (Mus musculus); test: Uterotrophic effect in BD2F mice bearing transplantable hormone dependent MXT at 4 mg dose; assay type: functional, tissue-based; conditions: Uterus; in short: as §2
[8] = biological target: T1, Estrogen receptor (Mus musculus); test: (§6) Uterotrophic effect in mice at 0 ug dose; assay type: functional, tissue-based; set-up: unit not given here; conditions: Uterus; in short: as §4
[9] = biological target: T1, Estrogen receptor (Mus musculus); test: (§7) Uterotrophic effect in mice at 10 ug dose; assay type: functional, tissue-based; set-up: unit not given here; conditions: Uterus; in short: as §4
Mus musculus [10] = organism: Mus musculus; test: Relative average tumor wet weight in treated compared to untreated mice at 1.33 mg dose; assay type: functional
In short: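 MXT mammary tumor pieces of 1-2 mm³ from syngeneic donors were implanted sc by trocar into female BD2F₁ mice aged 8-10 weeks (20.0 ± 1.7 g), groups of 10. From the next day, compound in olive oil was given sc three times weekly for 6 weeks. Tumor wet weight was measured at the end and expressed as % T/C.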

Rattus norvegicus [11] = test: Initial in tumor number in DMBA-Induced Hormone-Dependent Mammary Carcinoma in rats at 2 mg/kg dose; assay type: functional
Rattus norvegicus [12] = test: Percent progression in DMBA-Induced Hormone-Dependent Mammary Carcinoma in rats at 2 mg/kg dose; assay type: functional
[13] = biological target: T1, Estrogen receptor (Mus musculus); test: Uterotrophic effect in mice at 1000 ug dose; assay type: functional, tissue-based; set-up: unit not given here; conditions: Uterus; in short: as §4
Rattus norvegicus [14] = test: Percent change in total tumor area in DMBA-Induced Hormone-Dependent Mammary Carcinoma rats at 5 mg/kg dose; assay type: functional
[15] = biological target: T1, Estrogen receptor (Mus musculus); test: as §5; assay type: functional, tissue-based; conditions: Uterus; in short: as §4
Rattus norvegicus [16] = test: Percent progression in DMBA-Induced Hormone-Dependent Mammary Carcinoma model in rats at 5 mg/kg dose; assay type: functional
Rattus norvegicus [17] = test: Percent unchanged tumors in DMBA-Induced Hormone-Dependent Mammary Carcinoma in rats at 5 mg/kg dose; assay type: functional
Rattus norvegicus [18] = test: Percent complete remission in DMBA-Induced Hormone-Dependent Mammary Carcinoma in rats at 5 mg/kg dose; assay type: functional
[19] = biological target: T1, Estrogen receptor (Mus musculus); test: as §6; assay type: functional, tissue-based; set-up: unit not given here; conditions: Uterus; in short: as §4; remark: listed apart in the source
Rattus norvegicus [20] = test: Percent complete remission in DMBA-Induced Hormone-Dependent Mammary Carcinoma in rats at 2 mg/kg dose; assay type: functional
[21] = biological target: T1, Estrogen receptor (Mus musculus); test: (§8) Uterotrophic effect in mice at 100 ug dose; assay type: functional, tissue-based; set-up: unit not given here; conditions: Uterus; in short: as §4
Rattus norvegicus [22] = test: Percent change in total tumor area in DMBA-Induced Hormone-Dependent Mammary Carcinoma rats at 2 mg/kg dose; assay type: functional
Rattus norvegicus [23] = test: Initial tumor number in DMBA-Induced Hormone-Dependent Mammary Carcinoma in rats at 5 mg/kg dose; assay type: functional
Mus musculus [24] = organism: Mus musculus; test: Relative average tumor wet weight in treated compared to untreated mice at 20 mg dose; assay type: functional; in short: as §1
Rattus norvegicus [25] = test: Final tumor number in DMBA-Induced Hormone-Dependent Mammary Carcinoma in rats at 5 mg/kg dose; assay type: functional
[26] = biological target: T1, Estrogen receptor (Mus musculus); test: Anti-uterotrophic effect in mice at 10 ug dose; assay type: functional
In short: (§9)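 Immature female NMRI mice, 20 days old (14.5 ± 1.2 g), randomized into groups of 10. Each received a daily sc injection of compound in 0.1 mL olive oil for 3 days, given together with estrone. Uteri were taken 24 h after the last injection, fixed in Bouin's solution, washed, dried and weighed. The read-out was inhibition of estrone-stimulated uterine growth.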

[27] = biological target: T1, Estrogen receptor (Mus musculus); test: Uterotrophic effect in mice at 25 ug dose; assay type: functional, tissue-based; set-up: unit not given here; conditions: Uterus; in short: as §4
[28] = biological target: T1, Estrogen receptor (Mus musculus); test: as §8; assay type: functional, tissue-based; conditions: Uterus; in short: as §4
[29] = biological target: T1, Estrogen receptor (Mus musculus); test: as §7; assay type: functional, tissue-based; conditions: Uterus; in short: as §4
[30] = biological target: T1, Estrogen receptor (Mus musculus); test: as §3; assay type: functional, tissue-based; conditions: Uterus; in short: as §4
Rattus norvegicus [31] = test: Percent unchanged tumors in DMBA-Induced Hormone-Dependent Mammary Carcinoma in rats at 2 mg/kg dose; assay type: functional
Rattus norvegicus [32] = test: Percent change in body weight in DMBA-Induced Hormone-Dependent Mammary Carcinoma rats at 5 mg/kg dose; assay type: functional
[33] = biological target: T1, Estrogen receptor (Mus musculus); test: Anti-uterotrophic effect in mice at 1 ug dose; assay type: functional; in short: as §9
[34] = biological target: T1, Estrogen receptor (Mus musculus); test: Uterotrophic effect in BD2F mice bearing transplantable hormone dependent MXT at 20 mg dose; assay type: functional, tissue-based; conditions: Uterus; in short: as §2
[35] = biological target: T1, Estrogen receptor (Mus musculus); test: Anti-uterotrophic effect in mice at 25 ug dose; assay type: functional; in short: as §9
Rattus norvegicus [36] = test: Percent change in body weight in DMBA-Induced Hormone-Dependent Mammary Carcinoma rats at 2 mg/kg dose; assay type: functional
Rattus norvegicus [37] = test: Percent partial remission in DMBA-Induced Hormone-Dependent Mammary Carcinoma in rats at 5 mg/kg dose; assay type: functional
Rattus norvegicus [38] = test: Final tumor number in DMBA-Induced Hormone-Dependent Mammary Carcinoma in rats at 2 mg/kg dose; assay type: functional
[39] = biological target: T1, Estrogen receptor (Mus musculus); test: Anti-uterotrophic effect in mice at 100 ug dose; assay type: functional; in short: as §9
Rattus norvegicus [40] = test: Percent partial remission in DMBA-Induced Hormone-Dependent Mammary Carcinoma in rats at 2 mg/kg dose; assay type: functional

T1 sequence (O08537 whole entry, looked up): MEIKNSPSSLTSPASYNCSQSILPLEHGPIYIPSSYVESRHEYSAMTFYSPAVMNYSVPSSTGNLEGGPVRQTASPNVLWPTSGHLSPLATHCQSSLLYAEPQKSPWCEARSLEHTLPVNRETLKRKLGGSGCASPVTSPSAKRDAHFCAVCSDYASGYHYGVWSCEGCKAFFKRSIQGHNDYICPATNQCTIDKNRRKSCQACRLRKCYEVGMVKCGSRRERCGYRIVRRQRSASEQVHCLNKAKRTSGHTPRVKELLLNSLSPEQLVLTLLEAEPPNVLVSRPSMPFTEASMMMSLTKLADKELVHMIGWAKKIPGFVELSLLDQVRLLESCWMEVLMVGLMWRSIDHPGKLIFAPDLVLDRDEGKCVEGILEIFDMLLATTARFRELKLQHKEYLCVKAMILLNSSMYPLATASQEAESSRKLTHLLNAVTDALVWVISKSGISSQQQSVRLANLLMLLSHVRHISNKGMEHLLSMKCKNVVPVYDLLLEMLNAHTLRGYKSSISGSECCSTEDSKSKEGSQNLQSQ
T1 sequence (P19785 whole entry, looked up): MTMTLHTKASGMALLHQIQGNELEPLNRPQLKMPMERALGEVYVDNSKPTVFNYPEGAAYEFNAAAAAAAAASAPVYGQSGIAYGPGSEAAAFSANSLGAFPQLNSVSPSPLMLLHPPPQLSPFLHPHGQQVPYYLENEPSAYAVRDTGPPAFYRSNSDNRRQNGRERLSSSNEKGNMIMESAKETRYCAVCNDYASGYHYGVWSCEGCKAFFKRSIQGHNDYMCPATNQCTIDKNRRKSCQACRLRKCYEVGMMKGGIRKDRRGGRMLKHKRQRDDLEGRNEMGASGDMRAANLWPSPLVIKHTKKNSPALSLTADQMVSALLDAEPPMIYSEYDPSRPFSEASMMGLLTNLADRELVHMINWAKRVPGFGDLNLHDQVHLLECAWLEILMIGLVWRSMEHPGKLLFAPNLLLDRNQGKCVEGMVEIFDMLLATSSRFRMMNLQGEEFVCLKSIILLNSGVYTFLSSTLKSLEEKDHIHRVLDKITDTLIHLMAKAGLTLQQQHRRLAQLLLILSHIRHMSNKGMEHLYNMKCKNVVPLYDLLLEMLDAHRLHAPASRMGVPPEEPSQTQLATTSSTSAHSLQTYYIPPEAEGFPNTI

Structure (SMILES): Oc1ccc(/C(=C(/c2ccc(O)cc2)C(F)(F)F)C(F)(F)F)cc1
- TC (Mus musculus [1]): 5.2%
- Effect [2]: 182
- Effect [3]: 56.4
- TC (Mus musculus [4]): 5.5%
- Effect [5]: 169
- Effect [6]: 52.6
- Effect [7]: 179
- Effect [8]: 13.7
- Effect [9]: 38.2
- TC (Mus musculus [10]): 10.4%

Structure (SMILES): Oc1cccc([C@H]([C@H](c2cccc(O)c2)C(F)(F)F)C(F)(F)F)c1
- No. of tumors (Rattus norvegicus [11]): 21
- Tumors (Rattus norvegicus [12]): 47%
- Effect [13]: 36
- Change in tumor area % (Rattus norvegicus [14]): 166%
- Effect [15]: 31.4
- Change in weight (Rattus norvegicus [16]): 38%
- Tumors (Rattus norvegicus [17]): 29%
- Effect [3]: 10.1
- Tumors (Rattus norvegicus [18]): 21%
- TC (Mus musculus [4]): 23.9%
- Effect [19]: 13.3
- Tumors (Rattus norvegicus [20]): 15%
- Effect [21]: 34.8
- Change in tumor area % (Rattus norvegicus [22]): 165%
- No. of tumors (Rattus norvegicus [23]): 23
- TC (Mus musculus [24]): 10.9%
- No. of tumors (Rattus norvegicus [25]): 11
- inhibition [26]: 34.5%
- Effect [6]: 15.4
- Effect [27]: 28.8
- Effect [28]: 36.7
- Effect [29]: 32
- Effect [30]: 10.1
- Tumors (Rattus norvegicus [31]): 28%
- Change in weight (Rattus norvegicus [32]): -0.4%
- inhibition [33]: 36.6%
- Effect [7]: 84
- Effect [8]: 10.8
- Effect [34]: 90.1
- inhibition [35]: 45.5%
- Change in weight (Rattus norvegicus [36]): -1.1%
- Effect [9]: 19.8
- Tumors (Rattus norvegicus [37]): 12%
- No. of tumors (Rattus norvegicus [38]): 19
- inhibition [39]: 18%
- Tumors (Rattus norvegicus [40]): 10%
